Data from ChEMBL document CHEMBL2146441, “2,6-Disubstituted imidazo[2,1-b][1,3,4]thiadiazoles: search for anticancer agents” (2012).

Assays:
Format in all cases: functional
NCI-H226 = assay: Cytotoxicity against human NCI-H226 cells assessed as cell growth at 10^-5 M after 48 hrs by SRB assay; conditions: NCI-H226, 48 h, read-out: Activity
U-251 = assay: Cytotoxicity against human U251 cells assessed as cell growth at 10^-5 M after 48 hrs by SRB assay; conditions: U-251, 48 h, read-out: Activity
786-0 [1] = assay: Cytotoxicity against human 786-0 cells assessed as cell growth at 10^-5 M after 48 hrs by SRB assay; conditions: 786-0, 48 h, read-out: Activity
In short: (§1)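 NCI-60 screen: lines kept in RPMI 1640 with 5% FBS, seeded at 5000–40,000 cells/well by doubling time, preincubated 24 h at 37 °C in 5% CO2. Time-zero plates TCA-fixed at drug addition. DMSO stocks diluted in medium, 48 h exposure. Fixation in cold TCA (final 10% adherent, 16% suspension), 0.4% SRB stain, solubilised in 10 mM Tris base, A515. Percent growth computed against control and time-zero.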

SF-295 [2] = assay: Growth inhibition of human SF295 cells after 48 hrs by SRB assay; conditions: SF-295, 48 h; for CC50: read-out: LC50 (the source's name)
In short: (§2)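 Adherent NCI-60 lines grown in RPMI 1640 with 5% FBS, seeded at 5000–40,000 cells/well, and preincubated 24 h at 37 °C, 5% CO2. Compound, stocked in DMSO, given either once at 10^-5 M or at five 10-fold dilutions for 48 h. Cells fixed with cold TCA (final 10%), stained with 0.4% SRB, and read at 515 nm. GI50 taken as 50% reduction in net protein increase versus time-zero and control plates.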

UACC-62 = assay: Growth inhibition of human UACC62 cells after 48 hrs by SRB assay; conditions: UACC-62, 48 h; for CC50: read-out: LC50 (the source's name); in short: as §2
HOP-62 [3] = assay: Cytotoxicity against human HOP62 cells assessed as cell growth at 10^-7 M after 48 hrs by SRB assay; conditions: HOP-62, 48 h, read-out: Activity
In short: (§3)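 NCI-60 five-dose screen. Cells were grown in RPMI 1640 with 5% FBS and seeded at 5000–40,000 cells/well according to doubling time. They were pre-incubated 24 h at 37 °C in 5% CO₂, and time-zero (Tz) plates were TCA-fixed at drug addition. Five 10-fold dilutions of DMSO stock were applied for 48 h. Read-out was SRB staining, 515 nm absorbance, with percent growth calculated versus Tz and untreated control.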

COLO = assay: Cytotoxicity against human COLO […] cells assessed as cell growth at 10^-7 M after 48 hrs by SRB assay; conditions: read-out: Activity; in short: as §1
KM12 = assay: Cytotoxicity against human KM12 cells assessed as cell growth at 10^-7 M after 48 hrs by SRB assay; conditions: KM12, 48 h, read-out: Activity
SF-268 [4] = assay: Cytotoxicity against human SF268 cells assessed as cell growth at 10^-7 M after 48 hrs by SRB assay; conditions: SF-268, 48 h, read-out: Activity
SF-295 [5] = assay: Cytotoxicity against human SF295 cells assessed as cell growth at 10^-7 M after 48 hrs by SRB assay; conditions: SF-295, 48 h, read-out: Activity
SK-MEL-2 = assay: Cytotoxicity against human SK-MEL-2 cells assessed as cell growth at 10^-7 M after 48 hrs by SRB assay; conditions: SK-MEL-2, 48 h, read-out: Activity
UACC-257 = assay: Cytotoxicity against human UACC257 cells assessed as cell growth at 10^-7 M after 48 hrs by SRB assay; conditions: UACC-257, 48 h, read-out: Activity
HOP-62 [6] = assay: Cytotoxicity against human HOP62 cells assessed as cell growth at 10^-4 M after 48 hrs by SRB assay; conditions: HOP-62, 48 h, read-out: Activity; in short: as §3
CAKI-1 = assay: Cytotoxicity against human Caki1 cells assessed as cell growth at 10^-4 M after 48 hrs by SRB assay; conditions: CAKI-1, 48 h, read-out: Activity; in short: as §1
[7] = Cytotoxicity against human Hs 578T cells assessed as cell growth at 10^-4 M after 48 hrs by SRB assay; conditions: read-out: Activity; in short: as §3
OVCAR-5 = assay: Cytotoxicity against human OVCAR5 cells assessed as cell growth at 10^-7 M after 48 hrs by SRB assay; conditions: OVCAR-5, 48 h, read-out: Activity
SN12C [8] = assay: Cytotoxicity against human SN12C cells assessed as cell growth at 10^-7 M after 48 hrs by SRB assay; conditions: read-out: Activity
TK-10 [9] = assay: Cytotoxicity against human TK10 cells assessed as cell growth at 10^-7 M after 48 hrs by SRB assay; conditions: TK-10, 48 h, read-out: Activity
DU-145 = assay: Cytotoxicity against human DU145 cells assessed as cell growth at 10^-7 M after 48 hrs by SRB assay; conditions: DU-145, 48 h, read-out: Activity; in short: as §1
HCT-116 = assay: Cytotoxicity against human HCT116 cells assessed as cell growth at 10^-8 M after 48 hrs by SRB assay; conditions: HCT-116, 48 h, read-out: Activity; in short: as §3
SW-620 = assay: Cytotoxicity against human SW620 cells assessed as cell growth at 10^-8 M after 48 hrs by SRB assay; conditions: SW-620, 48 h, read-out: Activity
SK-MEL-28 = assay: Cytotoxicity against human SK-MEL-28 cells assessed as cell growth at 10^-8 M after 48 hrs by SRB assay; conditions: SK-MEL-28, 48 h, read-out: Activity
SK-OV-3 = assay: Cytotoxicity against human SKOV3 cells assessed as cell growth at 10^-8 M after 48 hrs by SRB assay; conditions: SK-OV-3, 48 h, read-out: Activity
786-0 [10] = assay: Cytotoxicity against human 786-0 cells assessed as cell growth at 10^-8 M after 48 hrs by SRB assay; conditions: 786-0, 48 h, read-out: Activity; in short: as §1
TK-10 [11] = assay: Cytotoxicity against human TK10 cells assessed as cell growth at 10^-8 M after 48 hrs by SRB assay; conditions: TK-10, 48 h, read-out: Activity
CCRF-CEM = assay: Cytotoxicity against human CCRF-CEM cells assessed as cell growth at 10^-6 M after 48 hrs by SRB assay; conditions: read-out: Activity; in short: as §1
NCI-H322M = assay: Cytotoxicity against human NCI-H322M cells assessed as cell growth at 10^-6 M after 48 hrs by SRB assay; conditions: read-out: Activity
SF-268 [12] = assay: Cytotoxicity against human SF268 cells assessed as cell growth at 10^-6 M after 48 hrs by SRB assay; conditions: SF-268, 48 h, read-out: Activity
MDA-MB-435 = assay: Cytotoxicity against human MDA-MB-435 cells assessed as cell growth at 10^-6 M after 48 hrs by SRB assay; conditions: MDA-MB-435, 48 h, read-out: Activity
SN12C [13] = assay: Cytotoxicity against human SN12C cells assessed as cell growth at 10^-6 M after 48 hrs by SRB assay; conditions: read-out: Activity
NCI-H460 = assay: Growth inhibition of human NCI-H460 cells after 48 hrs by SRB assay; conditions: NCI-H460, 48 h; for CC50: read-out: LC50 (the source's name); in short: as §2

| SMILES | growth at 10 µM (NCI-H226) | growth at 10 µM (U-251) | growth at 10 µM (786-0 [1]) | GI50 (SF-295 [2]) | TGI (SF-295 [2]) | CC50 (SF-295 [2]) | GI50 (UACC-62) | TGI (UACC-62) | CC50 (UACC-62) | growth at 0.1 µM (HOP-62 [3]) | growth at 0.1 µM (COLO) | growth at 0.1 µM (KM12) | growth at 0.1 µM (SF-268 [4]) | growth at 0.1 µM (SF-295 [5]) | growth at 0.1 µM (SK-MEL-2) | growth at 0.1 µM (UACC-257) | growth at 100 µM (HOP-62 [6]) | growth at 100 µM (CAKI-1) | growth at 100 µM [7] | growth at 0.1 µM (OVCAR-5) | also measured |
| --- | --- | --- | --- | --- | --- | --- | --- | --- | --- | --- | --- | --- | --- | --- | --- | --- | --- | --- | --- | --- | --- |
| COc1ccc(-c2nn3cc(-c4cccc(N)c4)nc3s2)cc1 | 16% | 44% | 23% | 2.88 µM | 29.3 µM | > 100 µM | 2.92 µM | 24.4 µM | > 100 µM | 98% | 101% | 100% | 101% | 87% | 93% | 109% | -54% | -39% | -10% | 103% | growth at 0.1 µM (SN12C [8]): 91%; growth at 0.1 µM (TK-10 [9]): 135%; growth at 0.1 µM (DU-145): 103%; growth at 0.01 µM (HCT-116): 99%; growth at 0.01 µM (SW-620): 95%; growth at 0.01 µM (SK-MEL-28): 95%; growth at 0.01 µM (SK-OV-3): 97%; growth at 0.01 µM (786-0 [10]): 106%; growth at 0.01 µM (TK-10 [11]): 125%; growth at 1 µM (CCRF-CEM): 63%; growth at 1 µM (NCI-H322M): 86%; growth at 1 µM (SF-268 [12]): 88%; growth at 1 µM (MDA-MB-435): 77%; growth at 1 µM (SN12C [13]): 73%; GI50 (NCI-H460): 3.36 µM; TGI (NCI-H460): 28.9 µM; CC50 (NCI-H460): > 100 µM |
| COc1ccc(-c2nn3cc(-c4ccc(O)cc4O)nc3s2)cc1 | -11% | -41% | -78% | 2.16 µM | 15.1 µM | > 100 µM | 3.47 µM | 17.7 µM | 59.4 µM | 91% | 106% | 96% | 96% | 90% | 96% | 92% | -22% | -9% | -1% | 90% | growth at 0.1 µM (SN12C [8]): 93%; growth at 0.1 µM (TK-10 [9]): 105%; growth at 0.1 µM (DU-145): 96%; growth at 0.01 µM (HCT-116): 94%; growth at 0.01 µM (SW-620): 97%; growth at 0.01 µM (SK-MEL-28): 95%; growth at 0.01 µM (SK-OV-3): 102%; growth at 0.01 µM (786-0 [10]): 97%; growth at 0.01 µM (TK-10 [11]): 92%; growth at 1 µM (CCRF-CEM): 74%; growth at 1 µM (NCI-H322M): 77%; growth at 1 µM (SF-268 [12]): 73%; growth at 1 µM (MDA-MB-435): 76%; growth at 1 µM (SN12C [13]): 80%; GI50 (NCI-H460): 2.02 µM; CC50 (NCI-H460): > 100 µM |
